Activity calls are given as the source filed them. The rule behind the calls is not given here.
Columns and labels:
[1] = target: 3-phosphoinositide-dependent protein kinase 1 (Homo sapiens) (UniProt O15530); assay: Inhibition of PDK1 phosphorylation in human A549 cells after 24 hrs by Western blot analysis; assay type: cell-based
How it was run: (§1)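 A549 cells (RPMI 1640, 10% FBS, 37 °C, 5% CO2) exposed to the compound at various concentrations for 24 or 48 h. Lysates run on 6–15% SDS-PAGE, transferred to PVDF, probed with primary antibodies overnight at 4 °C, and detected by ECL. Blots shown are representative of three independent experiments.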

[2] = target: Hepatocyte growth factor receptor (Homo sapiens) (UniProt P08581); assay: Inhibition of c-Met-mediated FKHRL1 phosphorylation in HGF-stimulated human A549 cells pretreated at 5 to 100 nM by Western blot analysis; assay type: cell-based
How it was run: (§2)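 A549 cells pretreated for 2 h with the compound at 5, 20 or 100 nM, then stimulated with HGF (50 ng/mL) for 10 min. c-Met and its downstream signalling proteins read by Western blot (SDS-PAGE, PVDF transfer, ECL detection).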

[3] = target: Epidermal growth factor receptor (Homo sapiens) (UniProt P00533); assay: Inhibition of EGFR-mediated Akt phosphorylation in EGF-stimulated human A549 cells pretreated at 20 nM by Western blot analysis; assay type: cell-based
How it was run: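 A549 cells serum-starved 24 h, pretreated with 20 nM compound for 2 h, then stimulated with EGF (10 ng/mL) for 10 min. Levels of EGFR, Akt and ERK read by Western blot.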

A549 [4] = assay: Upregulation of p21 expression in human A549 cells at G1 phase at 5 to 100 nM after 24 to 48 hrs by Western blot analysis; assay type: functional, cell-based; how it was run: as §1
[5] = target: Serine/threonine-protein kinase mTOR (Homo sapiens) (UniProt P42345); assay: Inhibition of MTOR-mediated 4EBP1 phosphorylation in human A549 cells at 20 nM after 24 to 48 hrs by Western blot analysis; assay type: cell-based; how it was run: as §1
Mus musculus = assay: Toxicity in BALB/c mouse xenografted with human A549 cells in assessed as overt signs at 0.5 mg/kg, po once daily for 14 days measured for 27 days relative to control; assay type: organism-based; design: dose 0.5 mg/kg, route oral; conditions: in vivo, 648 h
How it was run: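 Female nu/nu mice were injected sc in the right flank with 3 × 10^6 A549 cells. At about 100 mm3 tumour volume, mice were randomised into groups of five. Compound was given orally at 0.2 or 0.5 mg/kg once daily for 14 days in ethanol/Tween 80/H2O (1:1:98). Body weight and overt toxicity were monitored against vehicle controls.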

A549 [6] = assay: Cell cycle arrest in human A549 cells assessed as accumulation at S phase at 100 nM after 48 hrs by propidium iodide staining-based flow cytometric analysis (reference value: 31.6 %); assay type: functional
A549 [7] = assay: Cell cycle arrest in human A549 cells assessed as accumulation at S phase at 100 nM after 24 hrs by propidium iodide staining-based flow cytometric analysis (reference value: 31.6 %); assay type: functional
[8] = target: Epidermal growth factor receptor (Homo sapiens) (UniProt P00533); assay: Inhibition of EGFR-mediated ERK1/2 phosphorylation in EGF-stimulated human A549 cells pretreated at 5 to 100 nM by Western blot analysis; assay type: cell-based
A549 [9] = assay: Downregulation of CDK4 expression in human A549 cells at G1 phase at 5 to 100 nM after 24 to 48 hrs by Western blot analysis; assay type: functional, cell-based
How it was run: (§3)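 A549 cells treated with a range of concentrations for 24 or 48 h. Lysates run on 6–15% SDS-PAGE and blotted to PVDF, blocked in 5% milk/PBST. Primary antibodies overnight at 4 °C, secondary 2 h at room temperature, ECL detection. Representative of three independent experiments.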

A549 [10] = assay: Downregulation of cyclin E expression in human A549 cells at G1 phase at 5 to 100 nM after 24 to 48 hrs by Western blot analysis; assay type: functional, cell-based; how it was run: as §3
A549 [11] = assay: Cell cycle arrest in human A549 cells assessed as accumulation at G2/M phase at 20 nM after 48 hrs by propidium iodide staining-based flow cytometric analysis (reference value: 18.9 %); assay type: functional
[12] = Antiproliferative activity against human H1299 cells after 3 days by SRB assay; assay type: functional, cell-based; conditions: NCI-H1299, 72 h
How it was run: (§4)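 Cells seeded at 5 × 10^4 cells/mL and exposed to a range of concentrations for 3 days. Fixed with 10% TCA, then SRB stain read. Growth expressed as % of solvent-treated control. IC50 obtained by nonlinear regression of percent survival versus concentration.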

A549 [13] = assay: Downregulation of phosphorylated Rb expression in human A549 cells at G1 phase at 5 to 100 nM after 24 to 48 hrs by Western blot analysis; assay type: functional, cell-based; how it was run: as §3
A549 [14] = assay: Cell cycle arrest in human A549 cells assessed as accumulation at S phase at 20 nM after 24 hrs by propidium iodide staining-based flow cytometric analysis (reference value: 31.6 %); assay type: functional
A549 [15] = assay: Downregulation of cyclin B1 expression in human A549 cells at G2/M phase at 5 to 100 nM after 24 to 48 hrs by Western blot analysis; assay type: functional, cell-based; how it was run: as §3
NCI-H1993 = assay: Antiproliferative activity against gefitinib resistant human NCI-H1993 cells after 3 days by SRB assay; assay type: functional, cell-based; conditions: NCI-H1993, 72 h
A549 [16] = assay: Cell cycle arrest in human A549 cells assessed as accumulation at Sub-G1 phase at 100 nM after 24 hrs by propidium iodide staining-based flow cytometric analysis (reference value: 0.2 %); assay type: functional
[17] = target: Hepatocyte growth factor receptor (Homo sapiens) (UniProt P08581); assay: Inhibition of c-Met-mediated MTOR phosphorylation in HGF-stimulated human A549 cells pretreated at 5 to 100 nM by Western blot analysis; assay type: cell-based; how it was run: as §2
[18] = target: Serine/threonine-protein kinase mTOR (Homo sapiens) (UniProt P42345); assay: Inhibition of MTOR-mediated p70S6K activation in human A549 cells at 20 nM after 24 to 48 hrs by Western blot analysis; assay type: cell-based; how it was run: as §1
A549 [19] = assay: Cell cycle arrest in human A549 cells assessed as accumulation at G0/G1 phase at 20 nM after 24 hrs by propidium iodide staining-based flow cytometric analysis (reference value: 49.6 %); assay type: functional
[20] = target: Serine/threonine-protein kinase mTOR (Homo sapiens) (UniProt P42345); assay: Inhibition of MTOR phosphorylation in human A549 cells at 20 nM after 24 to 48 hrs by Western blot analysis; assay type: cell-based; how it was run: as §1
[21] = target: Glycogen synthase kinase-3 beta (Homo sapiens) (UniProt P49841); assay: Inhibition of GSK3-beta in human A549 cells after 24 hrs by Western blot analysis; assay type: cell-based; how it was run: as §1
[22] = target: Signal transducer and activator of transcription 3 (Homo sapiens) (UniProt P40763); assay: Inhibition of STAT3 phosphorylation in human A549 cells after 24 hrs by Western blot analysis; assay type: cell-based; how it was run: as §1
A549 [23] = assay: Cell cycle arrest in human A549 cells assessed as accumulation at G0/G1 phase at 20 nM after 48 hrs by propidium iodide staining-based flow cytometric analysis (reference value: 49.6 %); assay type: functional
SK-MES-1 = assay: Antiproliferative activity against human SK-MES cells after 3 days by SRB assay; assay type: functional, cell-based; conditions: SK-MES-1, 72 h; how it was run: as §4
[24] = target: Mitogen-activated protein kinase; ERK1/ERK2 (Homo sapiens) (UniProt P27361+P28482); assay: Inhibition of ERK1/2 in human A549 cells at 5 to 40 nM after 24 hrs by Western blot analysis; assay type: cell-based; how it was run: as §1
Sequence of Mitogen-activated protein kinase; ERK1/ERK2 (Homo sapiens) (P27361 whole entry, looked up): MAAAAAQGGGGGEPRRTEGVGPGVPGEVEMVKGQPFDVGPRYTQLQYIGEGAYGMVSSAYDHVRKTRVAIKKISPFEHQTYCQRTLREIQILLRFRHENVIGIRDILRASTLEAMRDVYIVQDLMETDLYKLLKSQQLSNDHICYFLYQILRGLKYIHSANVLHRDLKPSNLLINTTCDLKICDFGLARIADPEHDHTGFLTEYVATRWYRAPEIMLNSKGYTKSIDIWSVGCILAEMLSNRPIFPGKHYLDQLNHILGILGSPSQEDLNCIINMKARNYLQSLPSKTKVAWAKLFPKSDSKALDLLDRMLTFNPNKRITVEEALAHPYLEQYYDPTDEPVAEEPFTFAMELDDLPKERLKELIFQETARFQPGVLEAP
Sequence of Mitogen-activated protein kinase; ERK1/ERK2 (Homo sapiens) (P28482 whole entry, looked up): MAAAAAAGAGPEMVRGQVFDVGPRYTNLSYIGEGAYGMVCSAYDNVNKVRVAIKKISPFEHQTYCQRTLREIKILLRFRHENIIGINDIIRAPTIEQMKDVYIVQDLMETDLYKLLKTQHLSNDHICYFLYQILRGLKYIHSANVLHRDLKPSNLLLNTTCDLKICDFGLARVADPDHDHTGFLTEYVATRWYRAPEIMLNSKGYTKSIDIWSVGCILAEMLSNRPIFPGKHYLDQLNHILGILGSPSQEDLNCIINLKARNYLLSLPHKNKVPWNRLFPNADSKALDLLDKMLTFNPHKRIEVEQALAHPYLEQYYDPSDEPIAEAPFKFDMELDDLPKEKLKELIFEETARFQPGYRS

Sequence of Hepatocyte growth factor receptor (Homo sapiens) (P08581 whole entry): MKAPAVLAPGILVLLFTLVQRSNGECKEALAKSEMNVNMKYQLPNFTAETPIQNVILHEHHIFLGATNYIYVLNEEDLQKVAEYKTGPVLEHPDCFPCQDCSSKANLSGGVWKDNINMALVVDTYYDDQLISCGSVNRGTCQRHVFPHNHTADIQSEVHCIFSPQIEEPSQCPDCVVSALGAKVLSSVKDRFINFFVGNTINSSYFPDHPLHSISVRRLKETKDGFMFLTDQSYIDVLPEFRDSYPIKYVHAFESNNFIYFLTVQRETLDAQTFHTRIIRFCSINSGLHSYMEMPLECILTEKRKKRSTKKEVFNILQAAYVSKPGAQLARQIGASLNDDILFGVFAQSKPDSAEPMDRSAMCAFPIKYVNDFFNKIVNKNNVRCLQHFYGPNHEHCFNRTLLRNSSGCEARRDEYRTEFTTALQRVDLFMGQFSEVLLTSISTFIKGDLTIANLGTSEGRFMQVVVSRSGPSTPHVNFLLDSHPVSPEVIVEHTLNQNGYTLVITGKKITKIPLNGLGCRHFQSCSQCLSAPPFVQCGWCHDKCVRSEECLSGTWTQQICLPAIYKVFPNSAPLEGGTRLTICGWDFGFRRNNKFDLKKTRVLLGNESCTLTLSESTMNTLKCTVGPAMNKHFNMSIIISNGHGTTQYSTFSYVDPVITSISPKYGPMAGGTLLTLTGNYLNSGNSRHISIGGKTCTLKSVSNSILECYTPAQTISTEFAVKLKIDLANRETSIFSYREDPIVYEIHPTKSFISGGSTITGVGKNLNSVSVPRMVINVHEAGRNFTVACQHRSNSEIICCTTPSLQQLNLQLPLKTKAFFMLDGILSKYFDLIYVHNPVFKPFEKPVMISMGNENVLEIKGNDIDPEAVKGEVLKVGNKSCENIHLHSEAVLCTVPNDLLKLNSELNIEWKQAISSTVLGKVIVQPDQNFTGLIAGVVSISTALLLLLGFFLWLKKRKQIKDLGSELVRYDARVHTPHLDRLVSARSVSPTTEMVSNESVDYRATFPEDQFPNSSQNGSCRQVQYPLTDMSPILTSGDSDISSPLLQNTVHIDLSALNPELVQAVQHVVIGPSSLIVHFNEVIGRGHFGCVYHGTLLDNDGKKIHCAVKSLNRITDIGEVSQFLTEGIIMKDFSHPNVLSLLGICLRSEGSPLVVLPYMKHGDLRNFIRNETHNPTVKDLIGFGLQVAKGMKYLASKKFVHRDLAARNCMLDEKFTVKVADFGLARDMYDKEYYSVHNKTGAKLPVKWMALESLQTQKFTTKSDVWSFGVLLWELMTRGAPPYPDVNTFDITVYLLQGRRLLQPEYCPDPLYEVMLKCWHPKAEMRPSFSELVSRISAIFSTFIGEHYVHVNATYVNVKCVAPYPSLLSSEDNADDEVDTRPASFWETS
Sequence of Epidermal growth factor receptor (Homo sapiens) (P00533 whole entry): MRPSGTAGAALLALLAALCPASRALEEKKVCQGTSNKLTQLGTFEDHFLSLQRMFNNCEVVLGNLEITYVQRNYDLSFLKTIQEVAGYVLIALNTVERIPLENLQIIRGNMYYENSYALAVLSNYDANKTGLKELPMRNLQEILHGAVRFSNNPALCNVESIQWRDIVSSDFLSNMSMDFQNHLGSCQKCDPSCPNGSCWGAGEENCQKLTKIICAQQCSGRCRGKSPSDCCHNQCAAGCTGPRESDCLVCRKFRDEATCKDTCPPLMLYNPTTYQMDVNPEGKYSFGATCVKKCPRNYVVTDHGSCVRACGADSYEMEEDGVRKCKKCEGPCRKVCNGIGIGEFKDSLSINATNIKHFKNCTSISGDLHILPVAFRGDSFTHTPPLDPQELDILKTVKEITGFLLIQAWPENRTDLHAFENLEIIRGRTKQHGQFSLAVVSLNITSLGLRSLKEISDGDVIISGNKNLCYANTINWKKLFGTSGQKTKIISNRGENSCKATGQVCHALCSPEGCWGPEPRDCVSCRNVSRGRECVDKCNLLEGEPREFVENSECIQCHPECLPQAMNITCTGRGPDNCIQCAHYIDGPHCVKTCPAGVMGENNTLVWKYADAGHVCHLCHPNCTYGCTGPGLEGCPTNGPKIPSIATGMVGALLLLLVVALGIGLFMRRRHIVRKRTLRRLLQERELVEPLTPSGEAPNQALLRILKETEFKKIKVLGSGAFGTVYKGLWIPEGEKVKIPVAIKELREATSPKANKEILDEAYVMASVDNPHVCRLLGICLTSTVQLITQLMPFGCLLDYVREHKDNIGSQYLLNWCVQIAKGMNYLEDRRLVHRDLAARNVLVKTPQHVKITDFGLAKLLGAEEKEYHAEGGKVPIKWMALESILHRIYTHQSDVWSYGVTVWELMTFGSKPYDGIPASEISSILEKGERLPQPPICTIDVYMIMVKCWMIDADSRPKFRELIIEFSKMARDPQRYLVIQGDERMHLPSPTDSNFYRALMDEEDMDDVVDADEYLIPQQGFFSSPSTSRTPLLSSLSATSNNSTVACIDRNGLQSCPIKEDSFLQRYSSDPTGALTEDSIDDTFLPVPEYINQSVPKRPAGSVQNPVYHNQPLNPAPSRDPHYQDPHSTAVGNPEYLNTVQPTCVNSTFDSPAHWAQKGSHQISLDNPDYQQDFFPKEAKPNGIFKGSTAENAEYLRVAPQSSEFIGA
Sequence of Glycogen synthase kinase-3 beta (Homo sapiens) (P49841 whole entry, looked up): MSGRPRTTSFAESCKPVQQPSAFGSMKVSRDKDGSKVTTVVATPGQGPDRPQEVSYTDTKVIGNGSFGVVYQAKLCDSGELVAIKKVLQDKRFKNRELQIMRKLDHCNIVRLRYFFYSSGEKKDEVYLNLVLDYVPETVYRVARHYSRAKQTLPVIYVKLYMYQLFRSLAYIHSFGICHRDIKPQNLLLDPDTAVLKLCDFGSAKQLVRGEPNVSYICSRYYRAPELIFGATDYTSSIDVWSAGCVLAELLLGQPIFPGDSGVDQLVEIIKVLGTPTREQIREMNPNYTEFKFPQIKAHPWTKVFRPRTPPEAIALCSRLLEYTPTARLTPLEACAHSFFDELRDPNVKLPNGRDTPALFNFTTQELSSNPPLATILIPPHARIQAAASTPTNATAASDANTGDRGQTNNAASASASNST
Sequence of 3-phosphoinositide-dependent protein kinase 1 (Homo sapiens) (O15530 whole entry): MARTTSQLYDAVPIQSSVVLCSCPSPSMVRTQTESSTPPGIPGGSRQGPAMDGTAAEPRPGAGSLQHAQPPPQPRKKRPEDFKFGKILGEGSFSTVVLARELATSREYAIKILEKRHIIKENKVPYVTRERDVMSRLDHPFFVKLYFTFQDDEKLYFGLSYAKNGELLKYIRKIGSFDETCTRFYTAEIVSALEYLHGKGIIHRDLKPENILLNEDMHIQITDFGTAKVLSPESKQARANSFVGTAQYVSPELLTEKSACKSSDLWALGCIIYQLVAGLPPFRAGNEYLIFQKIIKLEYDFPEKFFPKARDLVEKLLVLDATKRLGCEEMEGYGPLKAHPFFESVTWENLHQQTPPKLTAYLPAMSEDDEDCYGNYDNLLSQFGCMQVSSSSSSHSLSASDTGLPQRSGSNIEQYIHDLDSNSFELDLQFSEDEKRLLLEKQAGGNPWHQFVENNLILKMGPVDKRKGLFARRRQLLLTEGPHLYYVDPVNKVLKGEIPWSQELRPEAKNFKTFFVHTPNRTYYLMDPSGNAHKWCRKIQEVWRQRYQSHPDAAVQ

C=C(C)[C@@]12O[C@@]3(/C=C/C=C/CCCCC)O[C@@H]1[C@@H]1[C@@H]4O[C@]4(CO)[C@@H](O)[C@]4(O)C(=O)C(C)=C[C@H]4[C@@]1(O3)[C@H](C)[C@H]2OC(C)=O [YUANHUADINE]
inhibition [1]: Dose-dependent effect
inhibition [2]: Active
inhibition [3]: Active
Activity (A549 [4]): Active
inhibition [5]: Active
Activity (Mus musculus): Non-toxic
Activity (A549 [6]): 12.6%
Activity (A549 [7]): 6.7%
inhibition [8]: Active
Activity (A549 [9]): Active
Activity (A549 [10]): Active
Activity (A549 [11]): 22.2%
IC50 [12]: 5.6 µM
Activity (A549 [13]): Active
Activity (A549 [14]): 7.3%
Activity (A549 [15]): Active
IC50 (NCI-H1993): 4.1 nM
Activity (A549 [16]): 0.3%
inhibition [17]: Active
inhibition [18]: Active
Activity (A549 [19]): 68.2%
inhibition [20]: Active
inhibition [21]: Dose-dependent effect
inhibition [22]: Dose-dependent effect
Activity (A549 [23]): 62.2%
IC50 (SK-MES-1): < 1 pM
inhibition [24]: Active
